Measured values taken from ChEMBL document CHEMBL1157679, “Substituted aryl malonamates as new serine beta-lactamase substrates: structure-activity studies” (Bioorg Med Chem, 2010).

How the values were obtained:
[1] = compound: O=C(CP(=O)(O)Oc1cccc(C(=O)O)c1)NCc1ccccc1; experiment: Inhibition of Enterobacter cloacae P99 beta-lactamase assessed as inhibition of cephalothin turnover by spectrophotometry
In short: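 Initial rates of 200 μM cephalothin hydrolysis were measured spectrophotometrically in 100 mM MOPS, pH 7.5, at 25 °C. Compounds were added from DMSO stocks, with final DMSO below 5%.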

[2] = substrate: O=C(O)c1cccc(OC(=O)C(Cc2ccccc2)C(=O)NCc2ccccc2)c1; experiment: (§1) Activity at Enterobacter cloacae P99 beta-lactamase by spectrophotometry
In short: (§2)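 Steady-state kinetics in 100 mM MOPS, pH 7.5, 25 °C. Substrate stocks were made in DMSO and diluted into buffer to a final DMSO below 5%. Initial rates of enzyme-catalysed turnover were followed spectrophotometrically. Steady-state parameters were derived from these initial rates. Buffer hydrolysis of the substrates was measured separately as pseudo-first-order rate constants.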

[3] = substrate: C[C@@H](C(=O)NCc1ccccc1)C(=O)Oc1cccc(C(=O)O)c1; experiment: as §1; in short: as §2
[4] = substrate: O=C(O)c1cccc(OC(=O)C2Cc3ccccc3N(Cc3ccccc3)C2=O)c1; experiment: as §1; in short: as §2
[5] = substrate: O=C(CC(=O)N(Cc1ccccc1)Cc1ccccc1)Oc1cccc(C(=O)O)c1; experiment: as §1; in short: as §2
[6] = substrate: CO[C@H](C(=O)NCc1ccccc1)C(=O)Oc1cccc(C(=O)O)c1; experiment: as §1; in short: as §2
[7] = substrate: CO[C@@H](C(=O)NCc1ccccc1)C(=O)Oc1cccc(C(=O)O)c1; experiment: as §1; in short: as §2
[8] = substrate: O=C(CC(=O)Oc1cccc(C(=O)O)c1)NCc1ccccc1; experiment: as §1; in short: as §2
[9] = substrate: CN(Cc1ccccc1)C(=O)CC(=O)Oc1cccc(C(=O)O)c1; experiment: as §1; in short: as §2
[10] = substrate: C[C@H](C(=O)NCc1ccccc1)C(=O)Oc1cccc(C(=O)O)c1; experiment: as §1; in short: as §2
[11] = substrate: O=C(O)c1cccc(OC(=O)C2CCN(Cc3ccccc3)C2=O)c1; experiment: as §1; in short: as §2
[12] = substrate: O=C(O)c1cccc(OC(=O)C(Cc2ccccc2)C(=O)NCc2ccccc2)c1; experiment: (§3) Ratio of Kcat to Km for Enterobacter cloacae P99 beta-lactamase; in short: as §2
[13] = substrate: C[C@@H](C(=O)NCc1ccccc1)C(=O)Oc1cccc(C(=O)O)c1; experiment: as §3; in short: as §2
[14] = substrate: O=C(O)c1cccc(OC(=O)C2Cc3ccccc3N(Cc3ccccc3)C2=O)c1; experiment: as §3; in short: as §2
[15] = substrate: O=C(CC(=O)N(Cc1ccccc1)Cc1ccccc1)Oc1cccc(C(=O)O)c1; experiment: as §3; in short: as §2
[16] = substrate: CO[C@H](C(=O)NCc1ccccc1)C(=O)Oc1cccc(C(=O)O)c1; experiment: as §3; in short: as §2
[17] = substrate: CO[C@@H](C(=O)NCc1ccccc1)C(=O)Oc1cccc(C(=O)O)c1; experiment: as §3; in short: as §2
[18] = substrate: O=C(CC(=O)Oc1cccc(C(=O)O)c1)NCc1ccccc1; experiment: as §3; in short: as §2
[19] = substrate: CN(Cc1ccccc1)C(=O)CC(=O)Oc1cccc(C(=O)O)c1; experiment: as §3; in short: as §2
[20] = substrate: C[C@H](C(=O)NCc1ccccc1)C(=O)Oc1cccc(C(=O)O)c1; experiment: as §3; in short: as §2
[21] = substrate: O=C(O)c1cccc(OC(=O)C2CCN(Cc3ccccc3)C2=O)c1; experiment: as §3; in short: as §2
[22] = substrate: C[C@@H](C(=O)NCc1ccccc1)C(=O)Oc1cccc(C(=O)O)c1; experiment: (§4) Activity at Streptomyces R61 DD-peptidase by spectrophotometry; details: Streptomyces sp. R61; in short: as §2
[23] = substrate: O=C(O)c1cccc(OC(=O)C2Cc3ccccc3N(Cc3ccccc3)C2=O)c1; experiment: as §4; details: Streptomyces sp. R61; in short: as §2
[24] = substrate: CO[C@@H](C(=O)NCc1ccccc1)C(=O)Oc1cccc(C(=O)O)c1; experiment: as §4; details: Streptomyces sp. R61; in short: as §2
[25] = substrate: O=C(CC(=O)Oc1cccc(C(=O)O)c1)NCc1ccccc1; experiment: as §4; details: Streptomyces sp. R61; in short: as §2
[26] = substrate: C[C@H](C(=O)NCc1ccccc1)C(=O)Oc1cccc(C(=O)O)c1; experiment: as §4; details: Streptomyces sp. R61; in short: as §2
[27] = substrate: O=C(O)c1cccc(OC(=O)C2CCN(Cc3ccccc3)C2=O)c1; experiment: as §4; details: Streptomyces sp. R61; in short: as §2
[28] = substrate: O=C(O)c1cccc(OC(=O)C(Cc2ccccc2)C(=O)NCc2ccccc2)c1; experiment: (§5) Ratio of Kcat to Km for Streptomyces R61 DD-peptidase; details: Streptomyces sp. R61; in short: as §2
[29] = substrate: C[C@@H](C(=O)NCc1ccccc1)C(=O)Oc1cccc(C(=O)O)c1; experiment: as §5; details: Streptomyces sp. R61; in short: as §2
[30] = substrate: O=C(O)c1cccc(OC(=O)C2Cc3ccccc3N(Cc3ccccc3)C2=O)c1; experiment: as §5; details: Streptomyces sp. R61; in short: as §2
[31] = substrate: O=C(CC(=O)N(Cc1ccccc1)Cc1ccccc1)Oc1cccc(C(=O)O)c1; experiment: as §5; details: Streptomyces sp. R61; in short: as §2
[32] = substrate: CO[C@@H](C(=O)NCc1ccccc1)C(=O)Oc1cccc(C(=O)O)c1; experiment: as §5; details: Streptomyces sp. R61; in short: as §2
[33] = substrate: O=C(CC(=O)Oc1cccc(C(=O)O)c1)NCc1ccccc1; experiment: as §5; details: Streptomyces sp. R61; in short: as §2
[34] = substrate: CN(Cc1ccccc1)C(=O)CC(=O)Oc1cccc(C(=O)O)c1; experiment: as §5; details: Streptomyces sp. R61; in short: as §2
[35] = substrate: C[C@H](C(=O)NCc1ccccc1)C(=O)Oc1cccc(C(=O)O)c1; experiment: as §5; details: Streptomyces sp. R61; in short: as §2
[36] = substrate: O=C(O)c1cccc(OC(=O)C2CCN(Cc3ccccc3)C2=O)c1; experiment: as §5; details: Streptomyces sp. R61; in short: as §2
[37] = substrate: O=C(O)c1cccc(OC(=O)C2Cc3ccccc3N(Cc3ccccc3)C2=O)c1; experiment: (§6) Ratio of Kcat to Km for Actinomadura R39 DD-peptidase; details: Actinomadura sp. R39; in short: as §2
[38] = substrate: CO[C@@H](C(=O)NCc1ccccc1)C(=O)Oc1cccc(C(=O)O)c1; experiment: as §6; details: Actinomadura sp. R39; in short: as §2
[39] = substrate: O=C(CC(=O)Oc1cccc(C(=O)O)c1)NCc1ccccc1; experiment: as §6; details: Actinomadura sp. R39; in short: as §2
[40] = substrate: CN(Cc1ccccc1)C(=O)CC(=O)Oc1cccc(C(=O)O)c1; experiment: as §6; details: Actinomadura sp. R39; in short: as §2
[41] = substrate: C[C@H](C(=O)NCc1ccccc1)C(=O)Oc1cccc(C(=O)O)c1; experiment: as §6; details: Actinomadura sp. R39; in short: as §2
[42] = substrate: O=C(O)c1cccc(OC(=O)C2CCN(Cc3ccccc3)C2=O)c1; experiment: as §6; details: Actinomadura sp. R39; in short: as §2
[43] = substrate: CO[C@@H](C(=O)NCc1ccccc1)C(=O)Oc1cccc(C(=O)O)c1; experiment: (§7) Activity at Actinomadura R39 DD-peptidase by spectrophotometry; details: Actinomadura sp. R39; in short: as §2
[44] = substrate: CN(Cc1ccccc1)C(=O)CC(=O)Oc1cccc(C(=O)O)c1; experiment: as §7; details: Actinomadura sp. R39; in short: as §2
[45] = substrate: C[C@H](C(=O)NCc1ccccc1)C(=O)Oc1cccc(C(=O)O)c1; experiment: as §7; details: Actinomadura sp. R39; in short: as §2
[46] = substrate: O=C(O)c1cccc(OC(=O)C2CCN(Cc3ccccc3)C2=O)c1; experiment: as §7; details: Actinomadura sp. R39; in short: as §2

B1: Beta-lactamase (Enterobacter cloacae), P05364 (protein)
chain: MMRKSLCCALLLGISCSALATPVSEKQLAEVVANTITPLMKAQSVPGMAVAVIYQGKPHYYTFGKADIAANKPVTPQTLFELGSISKTFTGVLGGDAIARGEISLDDAVTRYWPQLTGKQWQGIRMLDLATYTAGGLPLQVPDEVTDNASLLRFYQNWQPQWKPGTTRLYANASIGLFGALAVKPSGMPYEQAMTTRVLKPLKLDHTWINVPKAEEAHYAWGYRDGKAVRVSPGMLDAQAYGVKTNVQDMANWVMANMAPENVADASLKQGIALAQSRYWRIGSMYQGLGWEMLNWPVEANTVVEGSDSKVALAPLPVAEVNPPAPPVKASWVHKTGSTGGFGSYVAFIPEKQIGIVMLANTSYPNPARVEAAYHILEALQ
[1]
  kcat/Km: 45 s⁻¹ M⁻¹
[2]
  Km: 2.6 µM
  kcat: 0.05 s⁻¹
[3]
  Km: 2800 µM
  kcat: 6.6 s⁻¹
[4]
  Km: 1400 µM
  kcat: 0.41 s⁻¹
[5]
  Km: 32 µM
  kcat: 0.25 s⁻¹
[6]
  Km: > 1000 µM
  kcat: > 2.9 s⁻¹
[7]
  Km: > 1000 µM
  kcat: > 7.4 s⁻¹
[8]
  Km: 170 µM
  kcat: 41 s⁻¹
[9]
  Km: 700 µM
  kcat: 0.33 s⁻¹
[10]
  Km: 60 µM
  kcat: 1.17 s⁻¹
[11]
  Km: 2500 µM
  kcat: 0.12 s⁻¹
[12]
  kcat/Km: 1.9 ×10⁴ /s/M
[13]
  kcat/Km: 2.36 ×10³ /s/M
[14]
  kcat/Km: 290 s⁻¹ M⁻¹
[15]
  kcat/Km: 7.9 ×10³ /s/M
[16]
  kcat/Km: 2.9 ×10³ /s/M
[17]
  kcat/Km: 7.4 ×10³ /s/M
[18]
  kcat/Km: 2.45 ×10⁵ /s/M
[19]
  kcat/Km: 4.7 ×10² /s/M
[20]
  kcat/Km: 2.13 ×10⁴ /s/M
[21]
  kcat/Km: 50 s⁻¹ M⁻¹

B2: D-alanyl-D-alanine carboxypeptidase (Streptomyces sp. R61), P15555 (protein)
chain: MVSGTVGRGTALGAVLLALLAVPAQAGTAAAADLPAPDDTGLQAVLHTALSQGAPGAMVRVDDNGTIHQLSEGVADRATGRAITTTDRFRVGSVTKSFSAVVLLQLVDEGKLDLDASVNTYLPGLLPDDRITVRQVMSHRSGLYDYTNDMFAQTVPGFESVRNKVFSYQDLITLSLKHGVTNAPGAAYSYSNTNFVVAGMLIEKLTGHSVATEYQNRIFTPLNLTDTFYVHPDTVIPGTHANGYLTPDEAGGALVDSTEQTVSWAQSAGAVISSTQDLDTFFSALMSGQLMSAAQLAQMQQWTTVNSTQGYGLGLRRRDLSCGISVYGHTGTVQGYYTYAFASKDGKRSVTALANTSNNVNVLNTMARTLESAFCGKPTTAKLRSATSSATTVERHEDIAPGIARD
[22]
  Km: 90 µM
  kcat: 0.12 s⁻¹
[23]
  Km: > 200 µM
  kcat: > 4.2 ×10⁻³ /s
[24]
  Km: 280 µM
  kcat: 9.4 s⁻¹
[25]
  Km: 104 µM
  kcat: 0.7 s⁻¹
[26]
  Km: 320 µM
  kcat: 7.63 s⁻¹
[27]
  Km: > 200 µM
  kcat: > 3.6 ×10⁻³ /s
[28]
  kcat/Km: < 0.2 s⁻¹ M⁻¹
[29]
  kcat/Km: 1.31 ×10³ /s/M
[30]
  kcat/Km: 21 s⁻¹ M⁻¹
[31]
  kcat/Km: < 0.35 s⁻¹ M⁻¹
[32]
  kcat/Km: 3.3 ×10⁴ /s/M
[33]
  kcat/Km: 70 s⁻¹ M⁻¹
[34]
  kcat/Km: < 0.15 s⁻¹ M⁻¹
[35]
  kcat/Km: 2.37 ×10⁴ /s/M
[36]
  kcat/Km: 17.8 s⁻¹ M⁻¹

B3: D-alanyl-D-alanine carboxypeptidase (Actinomadura sp. R39), P39045 (protein)
chain: MKQSSPEPLRPRRTGGRGGARRAAALVTIPLLPMTLLGASPALADASGARLTELREDIDAILEDPALEGAVSGVVVVDTATGEELYSRDGGEQLLPASNMKLFTAAAALEVLGADHSFGTEVAAESAPGRRGEVQDLYLVGRGDPTLSAEDLDAMAAEVAASGVRTVRGDLYADDTWFDSERLVDDWWPEDEPYAYSAQISALTVAHGERFDTGVTEVSVTPAAEGEPADVDLGAAEGYAELDNRAVTGAAGSANTLVIDRPVGTNTIAVTGSLPADAAPVTALRTVDEPAALAGHLFEEALESNGVTVKGDVGLGGVPADWQDAEVLADHTSAELSEILVPFMKFSNNGHAEMLVKSIGQETAGAGTWDAGLVGVEEALSGLGVDTAGLVLNDGSGLSRGNLVTADTVVDLLGQAGSAPWAQTWSASLPVAGESDPFVGGTLANRMRGTAAEGVVEAKTGTMSGVSALSGYVPGPEGELAFSIVNNGHSGPAPLAVQDAIAVRLAEYAGHQAPEGARMMRGPVQGSGELECSWVQAC
[37]
  kcat/Km: < 20 s⁻¹ M⁻¹
[38]
  kcat/Km: 5 ×10⁴ /s/M
[39]
  kcat/Km: < 1.5 s⁻¹ M⁻¹
[40]
  kcat/Km: 3 s⁻¹ M⁻¹
[41]
  kcat/Km: 7.28 ×10² /s/M
[42]
  kcat/Km: 8 s⁻¹ M⁻¹
[43]
  Km: 53 µM
  kcat: 2.81 s⁻¹
[44]
  Km: > 1000 µM
  kcat: > 3 ×10⁻³ /s
[45]
  Km: > 1000 µM
  kcat: > 0.73 s⁻¹
[46]
  Km: > 1000 µM
  kcat: > 8 ×10⁻³ /s
